Test results taken from ChEMBL document CHEMBL1649079, “Pipecolic acid derivatives as small-molecule inhibitors of the Legionella MIP protein” (J Med Chem, 2011).
Activity calls are given as the source filed them. No cut-off for these calls is given here.

Tests used:
[1] = target: T1, Peptidyl-prolyl cis-trans isomerase FKBP1A (Homo sapiens, UniProt P62942); test: Inhibition of PPIase activity of human FKBP12 expressed in Escherichia coli by spectrophotometry
Summary of the method: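 Chymotrypsin-coupled PPIase assay using 20 nM FKBP12 and 40 μM succinyl-Ala-Phe-Pro-Phe-4-nitroanilide. Enzyme and substrate preincubated with or without various inhibitor concentrations for 4 min at 10 °C in 35 mM HEPES/NaOH, pH 7.8.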

[2] = target: Outer membrane protein MIP (Legionella pneumophila, UniProt Q70YI1)
[3] = system: Legionella pneumophila; test: Antibacterial activity against MIP protein-deficient Legionella pneumophila JR32-2 infected in human U937 cells at 50 uM after 24 to 48 hrs; assay type: functional, organism-based
Summary of the method: (§1)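 U937 macrophage-like cells infected at MOI 10, with or without 50 μM compound kept present throughout incubation. Extracellular bacteria killed with gentamicin 2 h post-infection. Infection samples plated on BCYE agar for CFU counts immediately and after 24 and 48 h.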

[4] = system: Escherichia coli; test: Antibacterial activity against Escherichia coli HB101 infected in human U937 cells at 50 uM after 24 to 48 hrs; assay type: functional, cell-based; details: U-937; summary of the method: as §1
[5] = system: Legionella pneumophila; test: Antibacterial activity against wild type Legionella pneumophila Philadelphia-1 JR32 infected in human U937 cells at 50 uM after 24 to 48 hrs; assay type: functional, organism-based; details: U-937; summary of the method: as §1
[6] = target: T1, Peptidyl-prolyl cis-trans isomerase FKBP1A; test: Inhibition of FKBP12

Chain of Outer membrane protein MIP (Q70YI1 21-233 limits assumed): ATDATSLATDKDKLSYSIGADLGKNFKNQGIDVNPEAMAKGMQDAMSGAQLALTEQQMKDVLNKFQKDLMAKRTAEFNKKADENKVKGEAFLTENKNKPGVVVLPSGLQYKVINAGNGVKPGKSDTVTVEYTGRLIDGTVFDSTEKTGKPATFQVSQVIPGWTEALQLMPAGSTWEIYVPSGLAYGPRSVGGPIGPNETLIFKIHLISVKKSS
T1 sequence (P62942 whole entry): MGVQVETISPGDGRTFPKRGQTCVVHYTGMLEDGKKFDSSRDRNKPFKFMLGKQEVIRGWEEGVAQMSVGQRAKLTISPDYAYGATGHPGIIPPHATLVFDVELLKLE

| SMILES | IC50 [1] | IC50 [2] | other results |
| --- | --- | --- | --- |
| CCOC(=O)C1CCCCN1C(=O)C(=O)C(C)CC (stereo not drawn) | > 30 µM | > 100 µM | – |
| CCOC(=O)C1CCCCN1S(=O)(=O)c1cccc([N+](=O)[O-])c1 (stereo not drawn) | 2.8 µM | > 100 µM | – |
| CCOC(=O)C1CCCCN1S(=O)(=O)c1ccccc1 (stereo not drawn) | 3.1 µM | > 100 µM | – |
| CO[C@H]1C[C@@H]2CC[C@@H](C)[C@@](O)(O2)C(=O)C(=O)N2CCCC[C@H]2C(=O)O[C@H]([C@H](C)C[C@@H]2CC[C@@H](O)[C@H](OC)C2)CC(=O)[C@H](C)/C=C(\C)[C@@H](O)[C@@H](OC)C(=O)[C@H](C)C[C@H](C)/C=C/C=C/C=C/1C | – | – | Activity [3]: Active; Activity [4]: Active; Activity [5]: Active |
| O=C(OCCCc1cccnc1)C1CCCCN1S(=O)(=O)c1cccc([N+](=O)[O-])c1 (stereo not drawn) | 0.15 µM | 32 µM | – |
| CCOC(=O)C1CCCCN1S(=O)(=O)Cc1ccccc1 (stereo not drawn) | 2.6 µM | 87 µM | – |
| COc1cc(CCCOC(=O)C2CCCCN2S(=O)(=O)c2cccc([N+](=O)[O-])c2)cc(OC)c1OC (stereo not drawn) | 0.07 µM | > 100 µM | – |
| CCC(C)C(=O)C(=O)N1CCCCC1C(=O)OCCCc1cc(OC)c(OC)c(OC)c1 (stereo not drawn) | 4.2 µM | > 100 µM | – |
| COc1cc(CCCOC(=O)[C@@H]2CCCCN2S(=O)(=O)Cc2ccccc2)cc(OC)c1OC | 0.2 µM | – | Ki [6]: 0.23 µM; Activity [5]: inactive |
| Nc1cccc(S(=O)(=O)N2CCCCC2C(=O)OCCCc2cccnc2)c1 (stereo not drawn) | 0.32 µM | > 100 µM | – |
| COc1cc(CCCOC(=O)C2CCCCN2S(=O)(=O)c2ccccc2)cc(OC)c1OC (stereo not drawn) | 0.12 µM | – | – |
| CCC(C)C(=O)C(=O)N1CCCCC1C(=O)OC(CCc1ccccc1)c1ccccc1 (stereo not drawn) | > 30 µM | > 100 µM | – |
| COc1cc(CCCOC(=O)C2CCCCN2S(=O)(=O)c2cccc(N)c2)cc(OC)c1OC (stereo not drawn) | 0.26 µM | > 100 µM | – |
| COc1cc(CCCOC(=O)C2CCCCN2S(=O)(=O)Cc2ccccc2)cc(OC)c1OC (racemic) | 0.2 µM | – | – |
